Source: PubChem
This is a sample that favours compounds with a hit; in the whole collection about 2.2% have one here.
IMP-1 inh: inhibitors of Pseudomonas aeruginosa IMP-1 metallo-beta-lactamase. purified IMP-1, nitrocefin hydrolysis, epi-absorbance fluorescence. inhibition, % at 5.6 µM. 290,000 tested, 0.45% active. AID 1556;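 active = inhibition above the mean plus 3 SD of all compounds in the same screening run, cut at about 4.5% in these data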
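System: Purified IMP-1 | Read-out basis: Percent enzyme inhibition | Controls: IMP-1 with DMSO as 0%, enzyme-free DMSO as 100% | Replicates: One well per compound | Doses: 5.6 µM nominal single concentration | Detection: Epi-absorbance fluorescence, 480 nm excitation, 530 nm emission | Incubation: 25 °C, 15 min preincubation, 25 min reaction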
MEX-5 binding: C. elegans MEX-5 TCR-2 RNA binding activity; Q9XUB2; MEX-5/FITC-TCR2 RNA binding, fluorescence polarization; hits give low values; activity score (negative = inhibition of binding), % at 10 µM; 300,000 tested, 0.38% active; AID 1832;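 active = inhibition past about -25% in most replicates, and total fluorescence under double the plate's negative control median, limit read from the data; inconclusive = replicates evenly split on the limit, or fluorescence at least double controls; inactive = too little inhibition in most replicates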
GLD-1 RNA inh: GLD-1-TGE RNA interaction inhibition (C. elegans) | Q17339 | purified GLD-1 + fluorescein TGE RNA, fluorescence polarization | inhibition, % at 5.96 µM | 320,000 tested, 0.44% active | AID 2280;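 active = percent inhibition above a per-plate cutoff, the plate mean of test compounds plus 3 SD, cut at about 30% in these data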
Target sequence (Q17339 whole entry, looked up): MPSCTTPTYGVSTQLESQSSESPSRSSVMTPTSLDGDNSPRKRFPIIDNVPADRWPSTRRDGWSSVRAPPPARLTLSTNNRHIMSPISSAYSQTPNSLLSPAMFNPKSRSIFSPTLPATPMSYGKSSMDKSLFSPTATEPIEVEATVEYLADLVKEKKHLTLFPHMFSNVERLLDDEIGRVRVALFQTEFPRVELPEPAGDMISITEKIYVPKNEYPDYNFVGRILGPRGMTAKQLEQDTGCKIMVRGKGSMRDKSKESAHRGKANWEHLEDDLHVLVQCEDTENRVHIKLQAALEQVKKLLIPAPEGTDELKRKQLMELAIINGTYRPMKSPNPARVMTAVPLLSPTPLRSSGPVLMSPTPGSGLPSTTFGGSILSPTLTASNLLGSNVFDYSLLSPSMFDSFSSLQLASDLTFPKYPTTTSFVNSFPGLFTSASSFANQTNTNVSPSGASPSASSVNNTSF
Bcl-xL primary: inhibitors of human Bcl-xL. Q07817. GST-Bcl-xL / FITC-Bim BH3 peptide fluorescence polarization. inhibition, % at 10.9 µM. 320,000 tested, 0.7% active. AID 2129;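 active = inhibition above the mean of all tested compounds plus 3 SD, cutoff set per campaign, cut at about 30% in these data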;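 also: inhibitors lower millipolarization by displacing the labeled peptide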
VIM-2 inhibitor: inhibitors of Pseudomonas aeruginosa VIM-2 metallo-beta-lactamase. AID 1527. inhibition, % at 5.6 µM. purified VIM-2, nitrocefin hydrolysis, epi-absorbance fluorescence. 290,000 tested, 0.89% active;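 active = inhibition above the mean of all tested compounds plus 3 SD, cutoff set per screening run, cut at about 7.5% in these data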;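 also: red hydrolysis product quenches plate fluorescence so inhibitors raise well fluorescence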
EBV gp42 inh: inhibitors of Epstein-Barr virus glycoprotein 42. Q1HVG2. Fluorescence polarization binding assay, mP read-out. inhibition, % (tested at 21.74 µM). 220,000 tested, 0.42% active; in the data active = inhibition above about 50%
Target sequence (Q1HVG2 whole entry, looked up): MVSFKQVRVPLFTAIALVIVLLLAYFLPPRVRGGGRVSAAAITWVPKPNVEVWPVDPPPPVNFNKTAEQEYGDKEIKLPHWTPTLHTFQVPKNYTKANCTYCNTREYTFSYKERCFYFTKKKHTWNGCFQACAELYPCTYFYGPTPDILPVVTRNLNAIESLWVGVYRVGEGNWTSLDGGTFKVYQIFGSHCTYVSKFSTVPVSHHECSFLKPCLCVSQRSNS
Hits are given with their value.

Screening COc1ccccc1C(=O)Nc1ccc(C(=O)N2CCCCC2)cc1 returned IMP-1 inh inactive, MEX-5 binding inactive, GLD-1 RNA inh inactive, Bcl-xL primary inactive and VIM-2 inhibitor inactive.
Screening CSc1ccc(NC(=O)NCCCN2CCC(Cc3ccccc3)CC2)cc1 returned IMP-1 inh inactive, MEX-5 binding inactive, GLD-1 RNA inh inactive, Bcl-xL primary inactive and VIM-2 inhibitor inactive.
`COc1ccccc1C(=O)NCCN=C1NS(=O)(=O)c2ccccc21` gave IMP-1 inh inactive, MEX-5 binding inactive, GLD-1 RNA inh inactive, Bcl-xL primary inactive and VIM-2 inhibitor inactive.
Screening COC(=O)c1cc(NC(=O)c2cccc(Cl)c2)c(=O)oc1/C=C/Nc1cc(C)cc(C)c1 returned IMP-1 inh inactive, MEX-5 binding -28, GLD-1 RNA inh inactive, Bcl-xL primary inactive, VIM-2 inhibitor inactive and EBV gp42 inh 156.
For NC(=O)c1c(NC(=O)c2ccccc2)sc2c1CCN(Cc1ccccc1)C2 the results were IMP-1 inh inactive, MEX-5 binding -27, GLD-1 RNA inh inactive, Bcl-xL primary inactive and VIM-2 inhibitor inactive.
O=S1(=O)NC(C2CC2c2ccccc2)CCO1 (stereo not drawn) was read as IMP-1 inh inactive, MEX-5 binding inactive, GLD-1 RNA inh inactive, Bcl-xL primary inactive and VIM-2 inhibitor inactive.
`COc1ccccc1CNC(=O)CNC(=O)c1ccc(Br)o1` gave IMP-1 inh inactive, MEX-5 binding inactive, GLD-1 RNA inh inactive, Bcl-xL primary inactive and VIM-2 inhibitor inactive.
Cc1ncc(CO)c2c1Oc1nc(-c3ccccc3)nc(SCC(=O)N3CCOCC3)c1C2 was read as IMP-1 inh 32, MEX-5 binding inactive, GLD-1 RNA inh inactive, Bcl-xL primary inactive and VIM-2 inhibitor inactive.
N#Cc1cc2cc3c(cc2nc1N1CCOCC1)OCO3 was read as IMP-1 inh 4.5, MEX-5 binding inactive, GLD-1 RNA inh inactive, Bcl-xL primary inactive, VIM-2 inhibitor inactive and EBV gp42 inh inactive.
`O=C1C2C3C=CC(C3)C2C(=O)N1c1ccc(N2CCN(c3ccccn3)CC2)c([N+](=O)[O-])c1` (stereo not drawn) gave IMP-1 inh inactive, MEX-5 binding inactive, GLD-1 RNA inh inactive, Bcl-xL primary inactive, VIM-2 inhibitor inactive and EBV gp42 inh inactive.
For Cc1ccc(C(=O)C(C)OC(=O)CCN2C(=O)C3C4C=CC(C5CC45)C3C2=O)cc1 (stereo not drawn) the results were IMP-1 inh inactive, MEX-5 binding inactive, GLD-1 RNA inh inactive, Bcl-xL primary inactive and VIM-2 inhibitor inactive.
`CCOc1ccccc1C(=O)N/N=C/c1coc2ccc(C)cc2c1=O` gave IMP-1 inh 10 and VIM-2 inhibitor inactive.
`Cc1cc(NCc2ccccn2)n2c(nc3ccccc32)c1C#N` gave IMP-1 inh inactive, MEX-5 binding inactive, VIM-2 inhibitor 11.7 and EBV gp42 inh inactive.
For O=C(NCCCn1ccnc1)c1cc(-c2ccc(Cl)cc2)nc2ccccc12 the results were IMP-1 inh inactive, MEX-5 binding inactive, GLD-1 RNA inh inactive, Bcl-xL primary inactive, VIM-2 inhibitor inactive and EBV gp42 inh inactive.
`CC(=O)C1=C(c2ccccc2)NC(=O)NC1c1ccc(O)c(O)c1` (stereo not drawn) gave IMP-1 inh inactive, MEX-5 binding -29, GLD-1 RNA inh inactive, Bcl-xL primary inactive, VIM-2 inhibitor inactive and EBV gp42 inh inactive.
`CS(=O)(=O)c1ccc(-c2csc(-c3cccnc3)n2)cc1` gave IMP-1 inh inactive, MEX-5 binding inactive, GLD-1 RNA inh inactive, Bcl-xL primary 31 and VIM-2 inhibitor inactive.
For COc1ccc(CCN(C)C(=O)Cc2ccc(-c3ccccc3)cc2)cc1OC the results were IMP-1 inh 8.5, MEX-5 binding inactive, GLD-1 RNA inh inactive, Bcl-xL primary inactive and VIM-2 inhibitor inactive.
`COc1ccc(NC(=O)Nc2cccc3c2O[C@@H](CN(C)S(=O)(=O)c2cn(C)cn2)[C@@H](C)CN([C@H](C)CO)C3=O)cc1` gave GLD-1 RNA inh inactive.
For O=C(NCCC(=O)N1CCCC(C(F)(F)F)C1)c1ccc(Br)cc1 (stereo not drawn) the results were IMP-1 inh inactive, MEX-5 binding inactive, GLD-1 RNA inh inactive, Bcl-xL primary inactive and VIM-2 inhibitor inactive.
For COC(=O)c1cc2n3ccccc3c(C)c(-c3ccccc3)c-2c1C(=O)OC the results were IMP-1 inh inactive, MEX-5 binding inconclusive, GLD-1 RNA inh 86, Bcl-xL primary 110, VIM-2 inhibitor inactive and EBV gp42 inh 103.
Screening CCN1CCc2c(sc(NC(=O)Nc3ccc(Cl)c(Cl)c3)c2C(N)=O)C1 returned IMP-1 inh inactive, GLD-1 RNA inh inactive, Bcl-xL primary 40, VIM-2 inhibitor inactive and EBV gp42 inh inactive.
`O=C(O)CN1CCN(Cc2ccccc2)C1=O` gave IMP-1 inh inactive, MEX-5 binding inactive, GLD-1 RNA inh inactive, Bcl-xL primary inactive, VIM-2 inhibitor inactive and EBV gp42 inh inactive.
Cc1ccc(N2C(=O)c3cccc4c([N+](=O)[O-])ccc(c34)C2=O)c2cccnc12 was read as IMP-1 inh inactive, MEX-5 binding inactive, GLD-1 RNA inh inactive, Bcl-xL primary inactive, VIM-2 inhibitor inactive and EBV gp42 inh inactive.
COc1ccc(Cl)cc1NC(=O)CN(C)C(=O)CCNC(=O)c1ccccc1OC was read as GLD-1 RNA inh inactive and Bcl-xL primary inactive.
Screening CCOC(=O)c1cnc2ccc(OCC)cc2c1NCc1cccnc1 returned IMP-1 inh inactive, GLD-1 RNA inh inactive, Bcl-xL primary inactive, VIM-2 inhibitor inactive and EBV gp42 inh inactive.
For O=C(O)CCCN1C(=O)/C(=C/c2ccc(-c3nc4ccccc4s3)o2)SC1=S the results were IMP-1 inh inactive, MEX-5 binding -29.3, GLD-1 RNA inh inactive, Bcl-xL primary inactive, VIM-2 inhibitor inactive and EBV gp42 inh inactive.
For CC(C)CCn1c(=O)c2sccc2n2c(CCCC(=O)N3CCN(c4ccccn4)CC3)nnc12 the results were IMP-1 inh inactive, MEX-5 binding inactive, GLD-1 RNA inh inactive, Bcl-xL primary 70.9 and VIM-2 inhibitor 8.6.
For COc1ccc(C=C(c2nc3ccccc3s2)c2nc3ccccc3s2)cc1O the results were IMP-1 inh inactive, MEX-5 binding inactive, GLD-1 RNA inh 32, Bcl-xL primary inactive, VIM-2 inhibitor inactive and EBV gp42 inh inactive.
Screening Cc1ccc2[nH]c3c(c2c1)CN(C(=O)CN1CCN(C(=O)c2ccco2)CC1)CC3 returned IMP-1 inh inactive, MEX-5 binding inconclusive, GLD-1 RNA inh 32, Bcl-xL primary 48, VIM-2 inhibitor inactive and EBV gp42 inh inactive.
Screening COCCN(Cc1ccc(F)cc1)C(=O)c1cc2ccccc2oc1=O returned IMP-1 inh inactive, MEX-5 binding inactive and VIM-2 inhibitor inactive.
For COc1ccc(CCN(C)C(=O)COc2ccc(C(=O)c3ccccc3)cc2)cc1OC the results were MEX-5 binding inactive, GLD-1 RNA inh inactive and Bcl-xL primary inactive.
